Hits are enriched below; roughly 4.1% of the tested compounds scored in any of these assays.
Mdm2-MdmX inh: human Mdm2/MdmX binding inhibition. O15151+Q00987. SaOS-2 split-luciferase Mdm2/MdmX complementation, luminescence. AID 485346. inhibition, % at 8 µM. hit rate 3% among 330,000;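 active means inhibition of at least 50% at 8 µM in the primary screen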
Apaf1 inhib: blocks human Apaf-1 apoptosome activity | hit rate 0.71% among 330,000 | reconstituted apoptosome caspase-3 activity, DEVD-Rh110 fluorescence | inhibition, % at 20 µM | AID 489030 | O14727; active means inhibition of at least 40% at 20 µM;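 further: plate controls were DMSO wells for no effect and DEVD-CHO caspase inhibitor wells for full effect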
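System: reconstituted apoptosome with Apaf-1, cytochrome c, caspase-9, procaspase-3, dATP; Signal: Rh110 fluorescence intensity; Schedule: 30 min compound preincubation, 50 min activation, room temperature; Reagent: cytochrome c trigger plus (Z-DEVD)2-Rh110 caspase-3 substrate.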
UPR XBP1 act: activators of adaptive arm of unfolded protein response (XBP1); CHO-XBP1 luciferase reporter, IRE1-XBP1 UPR activation, luminescence; percent of tunicamycin response, DMSO as zero; activation, % at 20 µM; hit rate 0.33% among 330,000; AID 463104;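 active means versus positive control, 20 µM dose yields 30% or more activation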;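 further: 100% = tunicamycin at 10 µg/mL and 0% = DMSO only wells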
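Material: CHO-XBP1 cells stably carrying IRE1-XBP1-driven luciferase reporter / Amount: 1000 cells per well / Compound: 20 µM, 1% DMSO / Times: 6 h treatment, 37 °C / Detection: luciferase luminescence / Measure: % activation of reporter signal versus tunicamycin and DMSO controls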
UBC13 polyUb: blocks human UBC13 polyubiquitin chain formation; inhibition, % at 20 µM; hit rate 0.47% among 330,000; TR-FRET; AID 485273; in the data active means inhibition above about 45%, passing the limit was not always enough
Target sequence (P61088 whole entry, looked up): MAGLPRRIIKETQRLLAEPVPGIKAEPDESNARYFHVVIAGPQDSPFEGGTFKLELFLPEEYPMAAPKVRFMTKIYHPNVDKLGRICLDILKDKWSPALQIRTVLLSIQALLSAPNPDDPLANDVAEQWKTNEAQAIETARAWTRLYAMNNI
UPR CHOP act: activators of apoptotic arm of unfolded protein response (CHOP); CHO-CHOP luciferase reporter, UPR activation, luminescence; percent of tunicamycin response over DMSO baseline; activation, % at 10 µM; hit rate 0.34% among 330,000;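 active means at 10 µM dose, activation of 40% or more, normalized to positive control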;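 further: 100% = tunicamycin at 10 µg/mL and 0% = DMSO alone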
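System: CHO-CHOP luciferase reporter cell line; amount: 500 cells/well; buffer or medium: F12 medium containing 10% fetal bovine serum; incubation: 6 h compound exposure at 37 °C after overnight seeding; measured by: luciferase luminescence after 10 min with Steady-Glo reagent; evaluation: % reporter activation, DMSO baseline versus tunicamycin full activation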
Casp3 UBC13 ctr: counter-screen for UBC13 inhibitors: human caspase-3 inhibition. hit rate 4% among 1,400. inhibition, % at 20 µM. Recombinant caspase-3, Caspase-Glo 3/7 luminescence, 60 min. AID 488856. shares compounds with UBC13 polyUb;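 active means mean inhibition across replicates above about 26%, limit read from the data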;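 further: plate controls were DMSO with caspase-3 for no effect and DMSO wells lacking enzyme for full effect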
Target sequence (P42574 whole entry, looked up): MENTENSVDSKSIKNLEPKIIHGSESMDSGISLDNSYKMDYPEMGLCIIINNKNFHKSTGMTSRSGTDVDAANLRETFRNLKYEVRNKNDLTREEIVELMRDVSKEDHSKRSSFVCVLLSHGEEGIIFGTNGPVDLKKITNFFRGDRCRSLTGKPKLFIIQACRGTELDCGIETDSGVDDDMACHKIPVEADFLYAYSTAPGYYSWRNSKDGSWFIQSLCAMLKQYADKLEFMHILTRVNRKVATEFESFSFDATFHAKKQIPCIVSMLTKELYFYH
UBC13 conf: confirmation of human UBC13 polyubiquitin inhibitors. shares compounds with UBC13 polyUb. UBC13 polyubiquitination, TR-FRET, biochemical. inhibition, % at 10 µM. hit rate 68% among 1,400; in the data active means inhibition above about 45%
Mdm2-MdmX conf: human Mdm2/MdmX binding inhibition, confirmed. shares compounds with Mdm2-MdmX inh. luminescent assay. inhibition, % at 8 µM. hit rate 55% among 10,000. AID 489028; in the data active means inhibition above about 40%
Full FLuc ctr: inhibits full-length luciferase, flagging false Mdm2/MdmX hits. inhibition, % at 8 µM. shares compounds with Mdm2-MdmX inh. hit rate 77% among 6,200. SaOS-2 full-length luciferase counterscreen, luminescence;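 active means mean inhibition at 8 µM reaching about 37%, which flags the compound as non-specific, limit read from the data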;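 further: p53-null SaOS-2 cells with luciferase driven by a doxycycline-inducible promoter; compound on cells about two nights before reading with doxycycline added after day one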
Apaf-1 inh conf: confirmation of Apaf-1 inhibitors. reconstituted apoptosome, caspase-3 DEVD-Rh110 fluorescence. inhibition, % at 20 µM. shares compounds with Apaf1 inhib. hit rate 25% among 1,800;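 active means mean inhibition of at least 40% at 20 µM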;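 further: plate controls were DMSO wells for no effect and DEVD-CHO caspase inhibitor control wells for full effect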
Rh110 interf inh: counter-screen for Apaf-1 inhibitors: fluorescence interference; shares compounds with Apaf1 inhib; activation (fluorescence interference), % at 20 µM; Rh110 fluorescence interference, quenched caspase reaction; 1,800 tested, under 10 active;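 active means signal rise of 40% or more at 20 µM, treated as a fluorescence artifact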
Fluor interf inh: shows fluorescence interference in the Apaf-1 inhibitor assay format; fluorescence interference counterscreen, Apaf-1 assay format; AID 588538; shares compounds with Apaf1 inhib; IC50, µM; 460 tested, under 10 active; call rule not given here
* hit, by the source's call.

What do the screens show for `C#CCOCCOCCOCCNc1nc(N2CCN(C(=O)CCCCCCCCCCNC(=O)[C@H](CCCCN)n3cc(CCO)nn3)CC2)nc(N2CCN(C(=O)CCCCCCCCCCNC(=O)[C@@H]([C@H](C)O)n3cc(C)nn3)CC2)n1`?
Mdm2-MdmX inh: 0; Apaf1 inhib: 59*; UPR XBP1 act: 1; UBC13 polyUb: 121*; UPR CHOP act: 1; Casp3 UBC13 ctr: 2; UBC13 conf: 122*; Apaf-1 inh conf: 31; Rh110 interf inh: 6

How did COc1ccc(NC(=O)c2ccc(-c3ccc(-c4noc(C)n4)cc3C)cc2)cc1N1CCN(C)CC1 do in these assays?
Mdm2-MdmX inh: 99*; Apaf1 inhib: 57*; UPR XBP1 act: 1; UBC13 polyUb: 78*; UPR CHOP act: 17; Casp3 UBC13 ctr: -4; UBC13 conf: 45; Mdm2-MdmX conf: 23; Apaf-1 inh conf: 26; Rh110 interf inh: 2

How did COc1cc(/C=N/Nc2nc(N3CCCCC3)nc(N3CCCCC3)n2)ccc1OC(=O)c1ccco1 do in these assays?
Mdm2-MdmX inh: 1; Apaf1 inhib: 10; UPR XBP1 act: 2; UBC13 polyUb: -2; UPR CHOP act: 3

Results for C#CCOCCOCCOCCNc1nc(N2CCN(C(=O)CCCCCCCCCCNC(=O)[C@H](CCCCN)n3cc(CCO)nn3)CC2)nc(N2CCN(C(=O)CCCCCCCCCCNC(=O)[C@H](CCCCN)n3cc(CCO)nn3)CC2)n1 ?
Mdm2-MdmX inh: 14; Apaf1 inhib: 64*; UPR XBP1 act: 0; UBC13 polyUb: 117*; UPR CHOP act: 0; Casp3 UBC13 ctr: 3; UBC13 conf: 125*; Apaf-1 inh conf: 46*; Rh110 interf inh: 1; Fluor interf inh: >100

Results for Nc1nc(-c2ccccn2)nc(N)c1Cc1ccccc1F ?
Mdm2-MdmX inh: 7; Apaf1 inhib: 5; UPR XBP1 act: 17; UBC13 polyUb: -31; UPR CHOP act: 9

What do the screens show for `COc1ccc(C[C@H]2CN3C(=NC[C@@H]3Cc3ccccc3)N2CCNC(=O)c2ccc(C)c(Br)c2)cc1`?
Mdm2-MdmX inh: 100*; Apaf1 inhib: 65*; UPR XBP1 act: 7; UBC13 polyUb: 88*; UPR CHOP act: 3; Casp3 UBC13 ctr: 1; UBC13 conf: 56*; Mdm2-MdmX conf: 42*; Full FLuc ctr: 57*; Apaf-1 inh conf: 34; Rh110 interf inh: -17

How did N=c1n(Cc2ccccc2)c2ccccc2n1CC(O)c1ccco1 (stereo unspecified) do in these assays?
Mdm2-MdmX inh: 35; Apaf1 inhib: 0; UPR XBP1 act: -3; UBC13 polyUb: 11; UPR CHOP act: 2

How did CN(Cc1ccco1)Cc1ccc(O)c2ncccc12 do in these assays?
Mdm2-MdmX inh: 18; Apaf1 inhib: -5; UPR XBP1 act: 1; UBC13 polyUb: -1; UPR CHOP act: 0

What do the screens show for `COC(=O)C1=C(C)N(CC2CC2)C(=NCc2cccc(C(F)(F)F)c2)N[C@H]1c1ccccc1`?
Mdm2-MdmX inh: 54*; Apaf1 inhib: 57*; UPR XBP1 act: 2; UBC13 polyUb: 66*; UPR CHOP act: -1; Casp3 UBC13 ctr: 3; UBC13 conf: 75*; Mdm2-MdmX conf: 24; Apaf-1 inh conf: 14; Rh110 interf inh: 12

What do the screens show for `Nc1c(C(=O)NC2CCCC2)c2nc3ccccc3nc2n1N`?
Mdm2-MdmX inh: 25; Apaf1 inhib: 19; UPR XBP1 act: 0; UBC13 polyUb: 3; UPR CHOP act: 2

Results for c1ccc(Nc2nc(NCc3ccco3)c3ccccc3n2)cc1 ?
Mdm2-MdmX inh: 78*; Apaf1 inhib: 16; UPR XBP1 act: 21; UBC13 polyUb: 48*; UPR CHOP act: 18; Casp3 UBC13 ctr: -1; UBC13 conf: 76*; Mdm2-MdmX conf: 2

Results for C=CC(=O)Nc1ccc(N(C)c2ccnc(Nc3ccc(N4CCN(C)CC4)cc3)n2)cc1 ?
Mdm2-MdmX inh: 93*; Apaf1 inhib: 62*; UPR XBP1 act: -1; UBC13 polyUb: 85*; UPR CHOP act: -2; Casp3 UBC13 ctr: 2; UBC13 conf: 77*; Mdm2-MdmX conf: 63*; Full FLuc ctr: 16; Apaf-1 inh conf: 25; Rh110 interf inh: 6

How did COc1ccc(C2C(C#N)=C(N)Oc3cccc(O)c32)cc1 (stereo unspecified) do in these assays?
Mdm2-MdmX inh: 32; Apaf1 inhib: -1; UPR XBP1 act: -2; UBC13 polyUb: 7; UPR CHOP act: -1

What do the screens show for `CC(=O)c1cccc(NC(=O)CSc2nc3ccccc3c(=O)n2CCCN2CCOCC2)c1`?
Mdm2-MdmX inh: 0; Apaf1 inhib: 0; UPR XBP1 act: -2; UBC13 polyUb: 5; UPR CHOP act: 0

What do the screens show for `C#CCOCCOCCOCCNc1nc(N2CCN(C(=O)[C@H](Cc3ccc(O)cc3)n3cc([C@@H](N)C(C)CC)nn3)CC2)nc(N2CCN(C(=O)[C@H](Cc3cc4ccccc4[nH]3)n3cc([C@@H](N)CC(C)C)nn3)CC2)n1` (stereo partly specified)?
Mdm2-MdmX inh: 18; Apaf1 inhib: 47*; UPR XBP1 act: -5; UBC13 polyUb: 76*; UPR CHOP act: 0; Casp3 UBC13 ctr: -4; UBC13 conf: 56*; Apaf-1 inh conf: 1; Rh110 interf inh: 3

How did COc1ccc(C[C@H]2CN3C(=NC[C@@H]3C(C)C)N2C[C@H](C)NC(=O)c2ccc(C)c(Br)c2)cc1 do in these assays?
Mdm2-MdmX inh: 52*; Apaf1 inhib: 48*; UPR XBP1 act: -1; UBC13 polyUb: 54*; UPR CHOP act: -1; Casp3 UBC13 ctr: -1; UBC13 conf: 44; Mdm2-MdmX conf: 20; Apaf-1 inh conf: 18; Rh110 interf inh: 11

How did CCN1CCN(Cc2ccc(C(=O)Nc3ccc(C)c(NCc4cnc(NC(=O)OC)cn4)c3)cc2C(F)(F)F)CC1 do in these assays?
Mdm2-MdmX inh: -12; Apaf1 inhib: 4; UPR XBP1 act: -2; UBC13 polyUb: 19; UPR CHOP act: -1

What do the screens show for `COc1ccc(C[C@H]2CN3C(=NC[C@H]3Cc3ccccc3)N2CCNC(=O)c2ccc(C)c(Br)c2)cc1`?
Mdm2-MdmX inh: 95*; Apaf1 inhib: 43*; UPR XBP1 act: 23; UBC13 polyUb: 72*; UPR CHOP act: 1; Casp3 UBC13 ctr: -2; UBC13 conf: 61*; Mdm2-MdmX conf: 55*; Full FLuc ctr: 37*; Apaf-1 inh conf: 41*; Rh110 interf inh: 11; Fluor interf inh: >100
